RGS4 block: RGS4 inhibitors, primary screen, cell-based, HEK293 M3R inducible RGS4, calcium flux; 310,000 compounds, 0.45% hits; Fluo-4 calcium flux; stronger effect = higher value; triggered by carbachol at its EC20; AID 463165, 2010; B-score at 10 µM; Regulator of G-protein signaling 4 (Homo sapiens), P49798;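 active means B-score, a plate-corrected calcium signal, over three deviations above library mean, with baseline fluorescence within five deviations of library mean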;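 further: RGS4 expression induced by doxycycline in cells with stable M3 receptor; B-score is computed from the integrated fluorescence ratio over baseline after carbachol; higher B-score means a larger calcium signal and so more RGS4 inhibition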
Target sequence (P49798 whole entry, looked up): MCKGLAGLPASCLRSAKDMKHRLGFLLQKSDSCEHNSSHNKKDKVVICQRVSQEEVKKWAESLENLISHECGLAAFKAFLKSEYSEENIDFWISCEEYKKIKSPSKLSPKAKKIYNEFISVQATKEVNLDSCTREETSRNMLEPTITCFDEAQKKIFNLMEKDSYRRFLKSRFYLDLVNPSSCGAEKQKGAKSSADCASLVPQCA
RGS4 pot: RGS4 potentiators or activators, primary screen, cell-based, HEK293 M3R inducible RGS4, calcium flux; carbachol calcium flux Fluo4; stronger effect = lower value; AID 463111, 2010; 310,000 compounds, 0.92% hits; B-score at 10 µM;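 active means B-score of the integrated calcium signal more than 4 SD below the library mean, with starting fluorescence not abnormally high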;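 further: negative B-score means reduced calcium response which marks RGS4 activation or potentiation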
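test system = M3R-expressing HEK293 line, RGS4 induced by doxycycline | probe or stimulus = carbachol at ECmax as muscarinic agonist stimulus | timing = dye loading 30 min 37 °C, buffer rest 30 min RT | signal = calcium dye Fluo4 fluorescence | evaluation = B score from integrated fluorescence ratio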
MrgX1 allo act: positive allosteric modulators of MrgX1, primary screen, HEK293 cells, Fluo-4 calcium flux; 310,000 compounds, 0.63% hits; FDSS; stronger effect = higher value; Mas-related G-protein coupled receptor member X1 (Homo sapiens), Q96LB2; B-score at 10 µM;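 active means plate-corrected calcium response at least 3 library SD above typical, normal starting fluorescence, not activating the receptor alone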;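 further: compound read alongside a low EC10 to EC30 dose of BAM8-22 agonist; peak minus trough fluorescence over baseline measured at the second addition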
Target sequence (Q96LB2 whole entry, looked up): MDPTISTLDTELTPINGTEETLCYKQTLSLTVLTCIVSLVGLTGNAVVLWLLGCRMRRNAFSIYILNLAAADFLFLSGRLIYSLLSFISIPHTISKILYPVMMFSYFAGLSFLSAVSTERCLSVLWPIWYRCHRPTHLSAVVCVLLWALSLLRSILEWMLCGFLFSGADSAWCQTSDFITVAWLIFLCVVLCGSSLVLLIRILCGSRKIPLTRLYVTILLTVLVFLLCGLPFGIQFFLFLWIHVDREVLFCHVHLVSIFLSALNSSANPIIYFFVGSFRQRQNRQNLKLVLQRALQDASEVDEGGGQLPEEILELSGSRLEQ
MrgX1 agonist: agonists of human MrgX1 receptor, primary screen, HEK293 cells, Fluo-4 calcium flux | 310,000 compounds, 0.44% hits | Mas-related G-protein coupled receptor member X1 (Homo sapiens), Q96LB2 | Fluo-4 calcium fluorescence, agonist mode; stronger effect = higher value | B-score at 10 µM;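 active means calcium response B-score plate-corrected fluorescence ratio at least 3 library SD, with starting fluorescence B-score inside 5 SD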
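Assay system: stable human MrgX1 HEK293 cell line. Quantity: 15,000 cells per well. Schedule: cells plated overnight, dye loaded 0.5 h 37 °C, 0.5 h room temperature. Detection: Fluo-4 NW calcium-flux fluorescence, kinetic read. Read-out basis: peak-minus-minimum fluorescence over baseline, converted to B scores. Control set: positive and negative control wells on each plate.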
MrgX1 antag: antagonists of human MrgX1 receptor, primary screen, HEK293 cells, Fluo-4 calcium flux; 310,000 compounds, 1.3% hits; AID 588676, 2011; B-score at 10 µM; Mas-related G-protein coupled receptor member X1 (Homo sapiens), Q96LB2; BAM8-22 antagonism; stronger effect = lower value;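 active means calcium-response B-score plate-corrected more than 3 library SD below zero, starting fluorescence within 5 deviations, no agonist response on first addition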;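 further: peak minus trough fluorescence over baseline after final BAM8-22 challenge near maximal dose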
Active calls of the source: *. A selection: hits, their analogues and other compounds. The true share with any hit is near 3.5%.

How did CC(C)=C(NC(=O)c1ccccc1)C(=O)NCCc1nc2ccccc2[nH]1 do in these assays?
RGS4 block: inactive; RGS4 pot: inactive; MrgX1 allo act: inactive; MrgX1 agonist: inactive; MrgX1 antag: inactive

Results for COc1ccc(-c2nn(-c3ccccc3)cc2/C=C2/SC(=S)N(CCC(=O)O)C2=O)cc1 ?
RGS4 block: inactive; RGS4 pot: -7.2*; MrgX1 allo act: inactive; MrgX1 agonist: inactive; MrgX1 antag: -6*

What do the screens show for `COc1ccccc1N(CC(=O)NCCSCc1ccc(C)cc1)S(=O)(=O)c1ccccc1`?
RGS4 block: inactive; RGS4 pot: -10*; MrgX1 allo act: inactive; MrgX1 agonist: inactive; MrgX1 antag: inactive

How did CCCCOc1ccc(CSC2=NCCN2)cc1[N+](=O)[O-] do in these assays?
RGS4 block: inactive; RGS4 pot: inactive; MrgX1 allo act: inactive; MrgX1 agonist: 28*; MrgX1 antag: inactive

Results for O=[N+]([O-])c1cc([N+](=O)[O-])c(Oc2ccc(Cl)c3cccnc23)cc1NN1CCCCC1 ?
RGS4 block: inactive; RGS4 pot: inactive; MrgX1 allo act: inactive; MrgX1 agonist: inactive; MrgX1 antag: inactive

Results for CCO/C([O-])=N/c1sn[n+](C)c1C ?
RGS4 block: inactive; RGS4 pot: inactive; MrgX1 allo act: inactive; MrgX1 agonist: inactive; MrgX1 antag: -5.3*

How did Cc1cc(C)c2c(=O)n(CC(=O)Nc3cccc(Cl)c3C)sc2n1 do in these assays?
RGS4 block: inactive; RGS4 pot: inactive; MrgX1 allo act: 9.5*; MrgX1 agonist: inactive; MrgX1 antag: inactive

Results for Cc1cc(-n2c(C)cc(C(=O)CSc3ncnc4ccccc34)c2C)no1 ?
RGS4 block: inactive; RGS4 pot: inactive; MrgX1 allo act: inactive; MrgX1 agonist: inactive; MrgX1 antag: -4.7*

Results for Cc1cc(C)c2nc3sc(C(=O)N4CCOCC4)c(N)c3cc2c1 ?
RGS4 block: inactive; RGS4 pot: inactive; MrgX1 allo act: inactive; MrgX1 agonist: 49*; MrgX1 antag: inactive

What do the screens show for `CN(CCO)c1nc(N)c2c(N)nc3c(c2c1C#N)CC(=O)N3Cc1cccs1`?
RGS4 block: inactive; RGS4 pot: inactive; MrgX1 allo act: inactive; MrgX1 agonist: inactive; MrgX1 antag: inactive

Results for CC1Cc2cc(/C(O)=C3/C(=O)C(=O)N(CCN4CCOCC4)C3c3ccc(N(C)C)cc3)ccc2O1 (configuration not stated) ?
RGS4 block: inactive; RGS4 pot: inactive; MrgX1 allo act: inactive; MrgX1 agonist: inactive; MrgX1 antag: inactive

Results for Cc1ccc(Nc2nc(N)c([N+](=O)[O-])c(NCCO)n2)cc1 ?
RGS4 block: inactive; RGS4 pot: inactive; MrgX1 allo act: 8*; MrgX1 agonist: inactive; MrgX1 antag: inactive

Results for O=C(c1cc(COc2c(F)cccc2F)on1)N1CCC(c2ccccc2Cl)C1 (configuration not stated) ?
RGS4 block: inactive; RGS4 pot: inactive; MrgX1 allo act: inactive; MrgX1 agonist: inactive; MrgX1 antag: inactive

Results for Brc1ccccc1/C=N/Nc1ccc2ccccc2n1 ?
RGS4 block: inactive; RGS4 pot: inactive; MrgX1 allo act: 11*; MrgX1 agonist: inactive; MrgX1 antag: inactive

What do the screens show for `CCCN(CCC)CCNC(=O)CN1C(=O)COc2ccc(S(=O)(=O)N3CCOCC3)cc21`?
RGS4 block: inactive; RGS4 pot: inactive; MrgX1 allo act: inactive; MrgX1 agonist: inactive; MrgX1 antag: inactive

What do the screens show for `CC1=C(C)CS(=O)N(c2ccc(S(N)(=O)=O)cc2)C1` (configuration not stated)?
RGS4 block: inactive; RGS4 pot: inactive; MrgX1 allo act: inactive; MrgX1 agonist: 53*; MrgX1 antag: inactive

What do the screens show for `CCn1cc(S(=O)(=O)c2ccc(C)cc2)c(=O)c2cc(OC)ccc21`?
RGS4 block: inactive; RGS4 pot: inactive; MrgX1 allo act: inactive; MrgX1 agonist: inactive; MrgX1 antag: inactive

How did CN1CCN(/C=N/c2sc3c(c2C#N)CCCCC3)CC1 do in these assays?
RGS4 block: inactive; RGS4 pot: inactive; MrgX1 allo act: inactive; MrgX1 agonist: inactive; MrgX1 antag: inactive

What do the screens show for `CN(CC(=O)Nc1cccc(F)c1)C(=O)c1cc(-c2ccccc2)nc2ccccc12`?
RGS4 block: inactive; RGS4 pot: inactive; MrgX1 allo act: inactive; MrgX1 agonist: inactive; MrgX1 antag: inactive

How did CC[n+]1c(/C=C/Nc2ccccc2)oc2ccccc21 do in these assays?
RGS4 block: inactive; RGS4 pot: inactive; MrgX1 allo act: inactive; MrgX1 agonist: inactive; MrgX1 antag: inactive

Results for CCS(=O)(=O)c1ccc2oc(SCC(=O)NCc3ccccc3)nc2c1 ?
RGS4 block: inactive; RGS4 pot: -7.2*; MrgX1 allo act: inactive; MrgX1 agonist: inactive; MrgX1 antag: inactive

Results for N#C/C(=C/c1ccc(F)cc1)C(N)=S ?
RGS4 block: inactive; RGS4 pot: inactive; MrgX1 allo act: inactive; MrgX1 agonist: 28*; MrgX1 antag: inactive

How did COc1ccc(NS(=O)(=O)c2cccs2)cc1S(=O)(=O)N1CCOCC1 do in these assays?
RGS4 block: inactive; RGS4 pot: inactive; MrgX1 allo act: inactive; MrgX1 agonist: inactive; MrgX1 antag: inactive

What do the screens show for `COc1ccc(CC(=O)Nc2ccc(-c3nnc(-c4ccccc4)o3)cc2)cc1OC`?
RGS4 block: inactive; RGS4 pot: inactive; MrgX1 allo act: inactive; MrgX1 agonist: inactive; MrgX1 antag: inactive

What do the screens show for `Cc1ccc(-c2csc(N/N=C/C=C/c3ccccc3)n2)cc1`?
RGS4 block: inactive; RGS4 pot: inactive; MrgX1 allo act: inactive; MrgX1 agonist: inactive; MrgX1 antag: -5.4*

How did O=C(Nc1ccc(Oc2ccccc2)cc1)C1CCN(c2c3c(nc4ncnn24)CCC3)CC1 do in these assays?
RGS4 block: inactive; RGS4 pot: -12*; MrgX1 allo act: inactive; MrgX1 agonist: inactive; MrgX1 antag: inactive
